# Reference: ChEMBL document CHEMBL1125034, “Design and synthesis of 4H-3,1-benzoxazin-4-ones as potent alternate substrate inhibitors of human leukocyte elastase” (J Med Chem, 1990)
# Target: T1, Neutrophil elastase (Homo sapiens) (UniProt P08246)
# T1 sequence (whole entry): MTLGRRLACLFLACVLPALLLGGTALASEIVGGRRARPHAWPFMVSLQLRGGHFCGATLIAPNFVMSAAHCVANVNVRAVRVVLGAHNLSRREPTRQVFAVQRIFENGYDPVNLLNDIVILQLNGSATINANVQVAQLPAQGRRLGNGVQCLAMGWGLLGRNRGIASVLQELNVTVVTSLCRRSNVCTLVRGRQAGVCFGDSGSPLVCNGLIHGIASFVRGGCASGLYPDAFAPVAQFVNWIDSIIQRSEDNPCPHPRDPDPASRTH
# Assay: Component deacylation rate constant for interaction with human leukocyte elastase
# Conditions: not given
row,Structure (SMILES),Log koff
1,Cc1cccc2nc(C(F)(F)F)oc(=O)c12,-2.43
2,COC(=O)[C@H](Cc1ccc(O)cc1)Nc1nc2ccccc2c(=O)o1,-3.07
3,CC(C)C[C@H](NC(=O)C1CCCN1c1nc2ccccc2c(=O)o1)C(N)=O (some centres undefined),-3.49
4,O=c1oc(/C=C/c2ccccc2)nc2ccccc12,-2.5
5,CC(C)C[C@H](NC(=O)[C@@H]1CCCN1c1nc2ccccc2c(=O)o1)C(=O)NCC(N)=O,-3.64
6,COC(=O)[C@H](CC(C)C)Nc1nc2ccccc2c(=O)o1,-3.41
7,COC(=O)[C@@H](CC(C)C)Nc1nc2ccccc2c(=O)o1,-2.85
8,O=c1oc(NCCc2ccccc2)nc2ccccc12,-2.72
9,NC(=O)[C@H](Cc1ccccc1)NC(=O)[C@@H]1CCCN1c1nc2ccccc2c(=O)o1,-3.27
10,CCSc1nc2cccc(C)c2c(=O)o1,-2.85
11,CCCCNc1nc2cc(N)ccc2c(=O)o1,-2.74
12,CC(C)Nc1nc2ccccc2c(=O)o1,-2.51

# Test system: not listed separately
# Assay: Alkaline hydrolysis rate of the compound
# Format: ADME
# Conditions: not given
# Summary of the method: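 Alkaline hydrolysis rate constants measured at several pH values at 25 °C. Loss of the long-wavelength UV chromophore (λmax typically 300-345 nm) was followed by spectrophotometer.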
row,Structure (SMILES),Log kOH-
1,Cc1cccc2nc(C(F)(F)F)oc(=O)c12,3.14
2,COC(=O)[C@H](Cc1ccc(O)cc1)Nc1nc2ccccc2c(=O)o1,1.28
3,CC(C)C[C@H](NC(=O)C1CCCN1c1nc2ccccc2c(=O)o1)C(N)=O (some centres undefined),1.27
4,O=c1oc(/C=C/c2ccccc2)nc2ccccc12,1.57
5,CC(C)C[C@H](NC(=O)[C@@H]1CCCN1c1nc2ccccc2c(=O)o1)C(=O)NCC(N)=O,1.26
6,COC(=O)[C@H](CC(C)C)Nc1nc2ccccc2c(=O)o1,1.13
7,COC(=O)[C@@H](CC(C)C)Nc1nc2ccccc2c(=O)o1,1.32
8,O=c1oc(NCCc2ccccc2)nc2ccccc12,1.15
9,NC(=O)[C@H](Cc1ccccc1)NC(=O)[C@@H]1CCCN1c1nc2ccccc2c(=O)o1,1.23
10,CCSc1nc2cccc(C)c2c(=O)o1,1.58
11,CCCCNc1nc2cc(N)ccc2c(=O)o1,-0.44
12,CC(C)Nc1nc2ccccc2c(=O)o1,1.21

# Target: T2, Neutrophil elastase (Homo sapiens, UniProt P08246)
# T2 sequence (P08246 whole entry): T1 sequence (whole entry)
# Assay: Inhibition of human leukocyte elastase
# Conditions: not given
row,Structure (SMILES),Ki
1,Cc1cccc2nc(C(F)(F)F)oc(=O)c12,28.8 nM
2,COC(=O)[C@H](Cc1ccc(O)cc1)Nc1nc2ccccc2c(=O)o1,447 nM
3,CC(C)C[C@H](NC(=O)C1CCCN1c1nc2ccccc2c(=O)o1)C(N)=O (some centres undefined),21.4 nM
4,O=c1oc(/C=C/c2ccccc2)nc2ccccc12,8130 nM
5,CC(C)C[C@H](NC(=O)[C@@H]1CCCN1c1nc2ccccc2c(=O)o1)C(=O)NCC(N)=O,20.9 nM
6,COC(=O)[C@H](CC(C)C)Nc1nc2ccccc2c(=O)o1,170 nM
7,COC(=O)[C@@H](CC(C)C)Nc1nc2ccccc2c(=O)o1,37.2 nM
8,O=c1oc(NCCc2ccccc2)nc2ccccc12,1700 nM
9,NC(=O)[C@H](Cc1ccccc1)NC(=O)[C@@H]1CCCN1c1nc2ccccc2c(=O)o1,37.2 nM
10,CCSc1nc2cccc(C)c2c(=O)o1,0.933 nM
11,CCCCNc1nc2cc(N)ccc2c(=O)o1,646 nM

# Target: T1, Neutrophil elastase (Homo sapiens)
# Assay: Component acylation rate constant for interaction with human leukocyte elastase
# Conditions: not given
row,Structure (SMILES),Log kon
1,Cc1cccc2nc(C(F)(F)F)oc(=O)c12,5.11
2,COC(=O)[C@H](Cc1ccc(O)cc1)Nc1nc2ccccc2c(=O)o1,3.28
3,CC(C)C[C@H](NC(=O)C1CCCN1c1nc2ccccc2c(=O)o1)C(N)=O (some centres undefined),4.18
4,O=c1oc(/C=C/c2ccccc2)nc2ccccc12,2.59
5,CC(C)C[C@H](NC(=O)[C@@H]1CCCN1c1nc2ccccc2c(=O)o1)C(=O)NCC(N)=O,4.04
6,COC(=O)[C@H](CC(C)C)Nc1nc2ccccc2c(=O)o1,3.36
7,COC(=O)[C@@H](CC(C)C)Nc1nc2ccccc2c(=O)o1,4.58
8,O=c1oc(NCCc2ccccc2)nc2ccccc12,3.05
9,NC(=O)[C@H](Cc1ccccc1)NC(=O)[C@@H]1CCCN1c1nc2ccccc2c(=O)o1,4.16
10,CCSc1nc2cccc(C)c2c(=O)o1,6.18
11,CCCCNc1nc2cc(N)ccc2c(=O)o1,3.45
12,CC(C)Nc1nc2ccccc2c(=O)o1,4.77

# Test system: not listed separately
# Assay: Partition coefficient (logD7.4)
# Format: physicochemical
# Conditions: octanol/water, pH 7.4
row,Structure (SMILES),logD
1,Cc1cccc2nc(C(F)(F)F)oc(=O)c12,2.9
2,COC(=O)[C@H](Cc1ccc(O)cc1)Nc1nc2ccccc2c(=O)o1,0.3
3,CC(C)C[C@H](NC(=O)C1CCCN1c1nc2ccccc2c(=O)o1)C(N)=O (some centres undefined),1
4,O=c1oc(/C=C/c2ccccc2)nc2ccccc12,3.9
5,CC(C)C[C@H](NC(=O)[C@@H]1CCCN1c1nc2ccccc2c(=O)o1)C(=O)NCC(N)=O,0.8
6,COC(=O)[C@H](CC(C)C)Nc1nc2ccccc2c(=O)o1,3.2
7,COC(=O)[C@@H](CC(C)C)Nc1nc2ccccc2c(=O)o1,3.2
8,O=c1oc(NCCc2ccccc2)nc2ccccc12,3.2
9,NC(=O)[C@H](Cc1ccccc1)NC(=O)[C@@H]1CCCN1c1nc2ccccc2c(=O)o1,1.2
10,CCSc1nc2cccc(C)c2c(=O)o1,3.6
11,CCCCNc1nc2cc(N)ccc2c(=O)o1,1.7
12,CC(C)Nc1nc2ccccc2c(=O)o1,2.4
